Measurements gathered from unrelated publications.
BMP2K: BMP-2-inducible protein kinase (BMP2K, Homo sapiens, UniProt Q9NSY1)
murC: UDP-N-acetylmuramate--L-alanine ligase (murC, Escherichia coli K-12, UniProt P17952)
Trypanothione synthetase: Trypanothione synthetase (Trypanosoma cruzi, UniProt Q9GT49)
MTNR1A: Melatonin receptor type 1A (MTNR1A, Homo sapiens, UniProt P48039)
HTR2C: 5-hydroxytryptamine receptor 2C (HTR2C, Homo sapiens, UniProt P28335)

O=C(NCCCNc1nc(Nc2cccc(NC(=O)N3CCCC3)c2)ncc1Br)C1CCC1 — remaining activity (BMP2K; enzyme activity, inhibitor, radiometric; 1 µM): -1%
O=C(Nc1ccc(C=NNS(=O)(=O)c2ccc3ccccc3c2)cc1)c1ccc([N+](=O)[O-])cc1 — remaining activity (murC; enzyme activity, inhibitor, absorbance; 50 µM): 71%
O=C(CN1C(=O)Cc2c([nH]c3ccc(Br)cc23)-c2ccc(Cl)cc21)Nc1ccccc1 — inhibition (Trypanothione synthetase; enzyme activity, inhibitor, absorbance; 30 µM): 29.6%
COc1cc2c(CCNC(C)=O)c(I)[nH]c2cc1[N+](=O)[O-] — Emax (MTNR1A; cAMP, agonist, TR-FRET; CHO-K1; 20 min): 92%
CCCOc1ccc(OC)c(F)c1C(=O)c1ccc(C(=O)N[C@@H]2CNC[C@H]2NC(=O)c2ccc3[nH]ncc3c2)cc1 — remaining activity (Rho-associated protein kinase 2 (ROCK2, Homo sapiens, UniProt O75116); enzyme activity, inhibitor; 0.1 µM): 25%
O=C(c1ccc(Cl)cc1)N(Cc1ccccc1)C1CCCCC1 — inhibition (HTR2C; ligand displacement, radioligand; 10 µM): -5.5%
O=C(Nc1ccc(S(=O)(=O)N2CCC(Cl)CC2)cc1)c1ccc([N+](=O)[O-])o1 — inhibition (MTNR1A; ligand displacement, radioligand; 10 µM): 8%
NS(=O)(=O)c1ccc(CNc2nc(Nc3cccc(NC(=O)N4CCCC4)c3)ncc2Br)cc1 — remaining activity (BMP2K; enzyme activity, inhibitor, radiometric; 1 µM): 1%
O=C(Cc1ccc2c(c1)OCO2)Oc1ccccc1C=NNS(=O)(=O)c1ccc2ccccc2c1 — remaining activity (murC; enzyme activity, inhibitor, absorbance; 100 µM): 57%
CC(CCC(=O)NCC(=O)O)C1CCC2C3CCC4CC(O)CCC4(C)C3CC(O)C12C (stereo not drawn) — ΔTm (Serine hydroxymethyltransferase, cytosolic (SHMT1, Homo sapiens, UniProt P34896); thermal stability; 50 µM): 9.2 °C
NCCCCNC(=O)CN1C(=O)Cc2c([nH]c3ccc(Br)cc23)-c2ccc(Cl)cc21 — inhibition (Trypanothione synthetase; enzyme activity, inhibitor, absorbance; 30 µM): 6.7%
COc1ccc2[nH]cc(CCNC(C)=O)c2c1I — Emax (MTNR1A; cAMP, agonist, TR-FRET; CHO-K1; 20 min): 90%
Oc1cccc(Nc2nc(-c3ccc(F)cc3F)cs2)c1 — inhibition (HTR2C; ligand displacement, radioligand; 10 µM): 17.4%
COc1ccc2ncn(CCNC(C)=O)c2c1 — Emax (MTNR1A; β-arrestin recruitment, agonist; CHO-K1; 90 min): 92%
Cc1ccc(C(=O)Nc2ccc(CN3CCN(C)CC3)c(C(F)(F)F)c2)cc1C#Cc1cnc2cccnn12 — remaining signal (Ephrin type-B receptor 6 (EPHB6, Homo sapiens, UniProt O15197); cell-free assay; 23.5 nM): 85%
NS(=O)(=O)c1ccc(CNc2ccnc(Nc3cccc(NC(=O)N4CCCC4)c3)n2)cc1 — remaining activity (BMP2K; enzyme activity, inhibitor, radiometric; 1 µM): 80%
COc1ccc2cccc(CCNC(C)=O)c2c1 — Emax (MTNR1A; β-arrestin recruitment, agonist; CHO-K1; 90 min): 96%
O=C(O)C(=O)Cc1ccccc1 — Km (Macrophage migration inhibitory factor (MIF, Homo sapiens, UniProt P14174); enzyme activity, substrate): 760 µM
Cc1nn(CC(F)(F)F)cc1Nc1ncc(Br)c(NCCc2cnc[nH]2)n1 — remaining activity (BMP2K; enzyme activity, inhibitor, radiometric; 1 µM): 47%
Cc1cccnc1C(=O)Nc1ccc(N2C(=O)c3ccccc3C2=O)c(Cl)c1 — Emax (Metabotropic glutamate receptor 1 (Grm1, Rattus norvegicus, UniProt P23385); calcium signal, positive allosteric modulator; T-REx-293): 109%
O=C(Nc1ccc(C=NNS(=O)(=O)c2ccc3ccccc3c2)cc1)c1ccccc1Br — remaining activity (murC; enzyme activity, inhibitor, absorbance; 100 µM): 41%
O=C(NCCCNc1nc(Nc2cccc(NC(=O)N3CCCC3)c2)ncc1I)c1cccs1 — remaining activity (BMP2K; enzyme activity, inhibitor, radiometric; 1 µM): 1%
NNC(=O)CN1C(=O)Cc2c([nH]c3ccc(Br)cc23)-c2ccc(Cl)cc21 — inhibition (Trypanothione synthetase; enzyme activity, inhibitor, absorbance; 30 µM): 10.1%
Cc1cnc(Nc2ccc(OCCN3CCCC3)cc2)nc1Nc1cccc(S(=O)(=O)NC(C)(C)C)c1 — ΔTm (BRWD3 (Homo sapiens, UniProt Q6RI45); thermal stability, DSF; 10 µM): 0.58 °C
